Reference: PMC11751479 (Nature Communications, 2025)

Legend:
Assay in all cases: HPLC assay, Michaelis-Menten regression
Assay type in all cases: biochemical, Cistanche tubulosa
CtUGT85A191 = conditions: read-out: apparent KM; UDP-glucose donor; optimal conditions (supplement)
In short: (§1)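 Recombinant enzyme is expressed in E. coli and purified. Kinetic reactions follow supplementary methods. They are stopped with a double volume of methanol and centrifuged at 12,000 × g for 30 min, and the supernatant is analysed by HPLC. Kinetic constants come from nonlinear Michaelis-Menten regression.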

CtUGT85AF12 = conditions: read-out: apparent KM; UDP-glucose donor; optimal conditions (supplement)
In short: as §1

CtUGT73EV1 = conditions: UDP-glucose donor; optimal conditions (supplement)
CtUGT79G13 = conditions: UDP-rhamnose donor; optimal conditions (supplement)

Which Km (CtUGT85A191) does the source give for `OCCc1ccc(O)c(O)c1` [compound 10, hydroxytyrosol] here?
The Km was 288 ± 36.8 µM.

What about the Km (CtUGT85AF12) of the same molecule?
Its Km is 75.7 ± 12 µM.

Which Km (CtUGT73EV1) does the source give for `C[C@@H]1O[C@@H](O[C@@H]2[C@@H](O)[C@H](OCCc3ccc(O)c(O)c3)O[C@H](CO)[C@H]2OC(=O)/C=C/c2ccc(O)c(O)c2)[C@H](O)[C@H](O)[C@H]1O` [compound 20, acteoside] here?
Its Km is 135 ± 24.1 µM.

For `OCCc1ccc(O)cc1` [compound 9, tyrosol], which Km (CtUGT85A191) is on record?
Its Km is 138 ± 22.7 µM.

And the Km (CtUGT85AF12)?
The Km was 9.92 ± 2.2 µM.

For `O=C(/C=C/c1ccc(O)c(O)c1)O[C@H]1[C@H](O)[C@@H](O)[C@H](OCCc2ccc(O)c(O)c2)O[C@@H]1CO` [compound 18, calA], which Km (CtUGT79G13) is on record?
Its Km is 77.8 ± 6.1 µM.
